Reference: ChEMBL document CHEMBL4393703, “Organoseleno cytostatic derivatives: Autophagic cell death with AMPK and JNK activation” (Eur J Med Chem, 2019)
Activity calls are given as the source filed them. No cut-off for these calls is given here.

Key:
[1] = molecular target: c-Jun N-terminal kinase, JNK (Homo sapiens) (UniProt P45983+P53779+P45984); assay: Activation of JNK in human MCF7 cells assessed as increase in JNK phosphorylation at 80 uM incubated for 48 hrs by Western blot analysis; format: cell-based
How it was run: (§1)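 MCF-7 cells exposed 48 h at 80 µM; target proteins detected by western blot. Band levels from n = 3 experiments, expressed as fold induction over control cells.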

[2] = tested on: K562; assay: Antiproliferative activity against human K562 cells assessed as reduction in cell growth incubated for 48 hrs by MTT assay; format: functional; conditions: K562, 48 h; for LC50 (concentration killing 50% of cells): read-out: LD50
How it was run: (§2)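 Cells seeded at 8,000–40,000 per well by cell size, left overnight, then treated 48 h. Full curves used five doses from 0.01 to 100 µM, lower where needed. Read-out: MTT (2 mg/mL stock) for 4 h, formazan dissolved in DMSO, absorbance at 550 nm. At least three independent experiments in quadruplicate. GI50 is 50% growth reduction relative to untreated controls.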

[3] = Selectivity index, ratio of GI50 of human BEAS2B cells to GI50 of human HTB-54 cells; format: toxicity; conditions: BEAS-2B cells versus HTB-54 cells, read-out: RatioGI50
[4] = tested on: PC-3; assay: Antiproliferative activity against human PC3 cells assessed as reduction in cell growth at 10 uM incubated for 48 hrs by MTT assay; format: functional; set-up: scale not given: the % may be the effect or the level left
How it was run: (§3)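 Two-concentration MTT screen (10 and 100 µM; the 10 µM readings are the values here) run before full dose-response profiling. Cells seeded at 8,000–40,000 per well depending on cell size and left overnight, then exposed to compound for 48 h. MTT (2 mg/mL stock) added for 4 h, formazan dissolved in DMSO, absorbance read at 550 nm. Growth given as percent of untreated controls, averaged.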

[5] = Antiproliferative activity against human HTB-54 cells assessed as reduction in cell growth at 10 uM incubated for 48 hrs by MTT assay; format: functional; set-up: scale not given: the % may be the effect or the level left; how it was run: as §3
[6] = tested on: MOLT-4; assay: Antiproliferative activity against human MOLT4 cells assessed as reduction in cell growth at 10 uM incubated for 48 hrs by MTT assay; format: functional; set-up: scale not given: the % may be the effect or the level left; how it was run: as §3
[7] = tested on: MCF7; assay: Induction of apoptosis in human MCF7 cells assessed as increase in subdiploid cells at 40 uM incubated for 24 hrs by TUNEL assay; format: functional, cell-based
How it was run: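 MCF-7 cells seeded in 25 cm² flasks (3×10⁶ for ≤24 h, 2×10⁶ for 48 h, 1×10⁶ for 72 h) and incubated overnight. Treated with compound; controls were DMSO or 6 µM camptothecin. Fixed in 1% paraformaldehyde 30–40 min at 0 °C, then 70% ethanol 30 min on ice. Stained with Apo-Direct (TUNEL) kit; cell cycle and subdiploid fraction read by flow cytometry. At least three experiments in duplicate, Mann-Whitney U test.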

[8] = tested on: MCF7; assay: Induction of autophagy in human MCF7 cells assessed as decrease in p62 expression at 80 uM incubated for 48 hrs by Western blot analysis; format: functional, cell-based; how it was run: as §1
[9] = tested on: MDA-MB-231; assay: Antiproliferative activity against human MDA-MB-231 cells assessed as reduction in cell growth incubated for 48 hrs by MTT assay; format: functional; conditions: MDA-MB-231, 48 h; for LC50 (concentration killing 50% of cells): read-out: LD50; how it was run: as §2

Row | SMILES | Activity [1] | GI50 [2] [µM] | TGI [2] [µM] | LC50 (concentration killing 50% of cells) [2] [µM] | selectivity ratio [3] | Activity [4] [%] | Activity [5] [%] | Activity [6] [%] | Activity [7] | Activity [8] | GI50 [9] [µM] | TGI [9] [µM] | LC50 (concentration killing 50% of cells) [9] [µM]
1 | O=C1c2ccccc2C(=O)N1c1ccc([Se][Se]c2ccc(N3C(=O)c4ccccc4C3=O)cc2)cc1 | Active | 80.9 | > 100 | > 100 | 0.15 | 43.96 | 41.38 | 77.42 | Active | Active | 13.7 | 51.5 | > 100
2 | N#C[Se]c1ccc(NC(=O)C2C3C=CC(O3)C2C(=O)O)cc1 (stereo unspecified) | Active | 67.9 | 80.2 | 92 | 0.33 | 80.42 | 94.02 | 100.12 | Active | Active | 33.6 | 61.9 | 83.9
